ChEMBL document CHEMBL3877261, “New azepino[4,3-b]indole derivatives as nanomolar selective inhibitors of human butyrylcholinesterase showing protective effects against NMDA-induced neurotoxicity” (Eur J Med Chem, 2017)
Activity calls are given as the source filed them. No cut-off for these calls is given here.

Columns and labels:
[1] = target: Cholinesterase (Equus caballus) (UniProt P81908); assay: Inhibition of horse serum BChE at 10 uM pretreated for 20 mins followed by butyrylthiocholine iodide substrate addition measured for 5 mins by Ellman's method relative to control
Chain of Cholinesterase (Equus caballus) (P81908 whole entry): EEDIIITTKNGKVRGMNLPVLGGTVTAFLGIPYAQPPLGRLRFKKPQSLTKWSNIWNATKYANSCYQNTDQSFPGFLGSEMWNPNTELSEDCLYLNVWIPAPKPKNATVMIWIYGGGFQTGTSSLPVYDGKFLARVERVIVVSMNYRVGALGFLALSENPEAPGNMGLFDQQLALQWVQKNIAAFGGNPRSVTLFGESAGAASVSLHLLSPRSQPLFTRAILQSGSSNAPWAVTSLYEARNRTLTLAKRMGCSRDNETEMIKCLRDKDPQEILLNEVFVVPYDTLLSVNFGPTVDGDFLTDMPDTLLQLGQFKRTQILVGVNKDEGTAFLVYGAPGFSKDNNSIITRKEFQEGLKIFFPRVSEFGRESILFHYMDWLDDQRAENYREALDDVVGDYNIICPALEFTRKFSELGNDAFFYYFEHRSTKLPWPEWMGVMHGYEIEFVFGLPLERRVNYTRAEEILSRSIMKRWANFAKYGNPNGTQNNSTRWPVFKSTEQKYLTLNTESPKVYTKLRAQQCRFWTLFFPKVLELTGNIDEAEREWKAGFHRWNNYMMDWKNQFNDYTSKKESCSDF
Method in brief: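 Ellman colorimetric assay. BChE (0.9 U/mL stock in 0.1 M PB pH 8.0) with DTNB (3.3 mM stock in pH 7.0 PB plus NaHCO₃) and inhibitor (1×10^-4 to 1×10^-9 M, five to seven concentrations; or single 10 µM point) preincubated 20 min at 25 °C. Butyrylthiocholine iodide (0.05 mM stock) then added and absorbance read at 412 nm for 5.0 min. IC50 from nonlinear regression of log response curves, mean of ≥3 independent runs.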

Cholinesterase [2] = target: T1, Cholinesterase (Equus caballus, UniProt P81908); assay: Stability assessed as horse serum BChE mediated compound hydrolysis at 300 x 10^-7M at pH 8 measured every 5 mins for 1 hr by UV-Vis spectra analysis; format: ADME; conditions: buffer, pH 8, 1 h, 30 µM
T1 sequence (P81908 whole entry): as above

Cholinesterase [3] = target: T1, Cholinesterase; assay: Inhibition of horse serum BChE pretreated for 20 mins followed by butyrylthiocholine iodide substrate addition measured for 5 mins by Ellman's method
Acetylcholinesterase [4] = target: Acetylcholinesterase (Electrophorus electricus, UniProt O42275); assay: Inhibition of electric eel AChE pretreated for 20 mins followed by acetylthiocholine iodide substrate addition measured for 5 mins by Ellman's method
Chain of Acetylcholinesterase (Electrophorus electricus, UniProt O42275) (O42275 whole entry): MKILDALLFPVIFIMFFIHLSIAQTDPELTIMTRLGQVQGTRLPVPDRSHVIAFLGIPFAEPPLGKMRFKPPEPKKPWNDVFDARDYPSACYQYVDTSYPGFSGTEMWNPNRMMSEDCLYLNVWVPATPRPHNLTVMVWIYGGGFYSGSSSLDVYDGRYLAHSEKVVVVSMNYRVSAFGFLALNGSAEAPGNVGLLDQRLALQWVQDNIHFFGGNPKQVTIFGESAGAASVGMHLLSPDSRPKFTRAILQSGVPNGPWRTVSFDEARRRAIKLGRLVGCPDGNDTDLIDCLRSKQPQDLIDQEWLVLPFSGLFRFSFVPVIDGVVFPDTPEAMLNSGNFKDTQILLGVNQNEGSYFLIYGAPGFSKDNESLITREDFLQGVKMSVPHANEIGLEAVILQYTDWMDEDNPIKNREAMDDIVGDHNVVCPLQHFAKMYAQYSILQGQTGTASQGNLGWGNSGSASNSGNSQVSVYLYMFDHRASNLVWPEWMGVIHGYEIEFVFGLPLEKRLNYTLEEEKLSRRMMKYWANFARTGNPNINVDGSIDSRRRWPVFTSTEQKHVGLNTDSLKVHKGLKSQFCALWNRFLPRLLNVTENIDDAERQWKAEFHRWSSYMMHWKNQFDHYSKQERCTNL

SH-SY5Y = assay: Neuroprotective activity against NMDA-induced toxicity in human SH-SY5Y cells assessed as increase in cell viability at 0.5 uM incubated for 48 hrs by MTT assay; format: functional, cell-based
Method in brief: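 SH-SY5Y at ~5,000 cells/well in reduced-serum (2% FBS) medium co-exposed 48 h at 37 °C to NMDA (250 µM final) and compound. Viability by MTT, as % of NMDA-untreated cells. Mean ± SEM; one-way ANOVA with Dunnett's test, P < 0.05 significant.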

[5] = Neuroprotective activity against NMDA-induced toxicity in human SH-SY5Y cells assessed as cell viability at 5 uM incubated for 48 hrs by MTT assay relative to control; format: functional; conditions: read-out: Activity
Method in brief: (§1)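 SH-SY5Y in DMEM with 2% FBS, seeded ~5,000 cells/well and grown 1 day. Co-exposed 48 h at 37 °C to NMDA (250 µM final) plus test compound. MTT (0.5% w/v) added for 4 h, formazan dissolved in DMSO/ethanol 1:1, absorbance read. Triplicates as % of untreated control, mean ± SEM; one-way ANOVA with Dunnett's test.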

Cholinesterase [6] = target: T1, Cholinesterase; assay: Stability assessed as horse serum BChE mediated compound hydrolysis at 300 x 10^-6M at pH 8 measured every 5 mins for 1 hr by UV-Vis spectra analysis; format: ADME; conditions: buffer, pH 8, 1 h, 300 µM
[7] = Hepatotoxicity against human HepG2 cells assessed as growth inhibition measured after 48 hrs by MTT assay; format: toxicity, cell-based
Method in brief: (§2)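 Cells kept in DMEM with 10% FBS, 2 mM L-glutamine, penicillin/streptomycin, 37 °C, 5% CO₂. Seeded ~5,000 cells/well, 1 day, then exposed to compound at 0.1-500 µM for 48 h. MTT 0.5% (w/v) added for 4 h, formazan dissolved in DMSO/ethanol 1:1, absorbance read. Triplicates, as % of untreated control. GI50 from concentration-response curves.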

Acetylcholinesterase [8] = target: T2, Acetylcholinesterase (Homo sapiens, UniProt P22303); assay: Inhibition of human AChE pretreated for 20 mins followed by acetylthiocholine iodide substrate addition measured for 5 mins by Ellman's method
T2 sequence (P22303 whole entry): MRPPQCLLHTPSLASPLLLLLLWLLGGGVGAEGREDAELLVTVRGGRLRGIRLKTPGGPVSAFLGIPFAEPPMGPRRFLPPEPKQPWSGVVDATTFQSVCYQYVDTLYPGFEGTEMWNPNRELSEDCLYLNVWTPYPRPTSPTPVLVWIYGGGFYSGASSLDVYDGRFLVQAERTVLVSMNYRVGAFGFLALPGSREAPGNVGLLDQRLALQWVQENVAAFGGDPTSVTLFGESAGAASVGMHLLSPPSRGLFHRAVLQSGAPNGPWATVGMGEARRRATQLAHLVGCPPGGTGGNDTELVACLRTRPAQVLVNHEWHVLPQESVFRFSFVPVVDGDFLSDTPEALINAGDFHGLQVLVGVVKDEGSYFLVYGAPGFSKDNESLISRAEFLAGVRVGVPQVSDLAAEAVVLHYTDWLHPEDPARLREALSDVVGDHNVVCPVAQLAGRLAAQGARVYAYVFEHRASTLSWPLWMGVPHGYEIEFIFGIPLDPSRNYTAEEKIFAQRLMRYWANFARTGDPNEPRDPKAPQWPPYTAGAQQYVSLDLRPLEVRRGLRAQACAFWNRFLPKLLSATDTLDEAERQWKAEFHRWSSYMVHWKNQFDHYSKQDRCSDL
Method in brief: (§3)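 Ellman colorimetric assay with DTNB (3.3 mM stock, pH 7.0 PB). Test compound (five to seven concentrations, 1×10^-4 to 1×10^-9 M; or single 10 µM point) preincubated with enzyme 20 min at 25 °C in 0.1 M PB pH 8.0. Rate followed at 412 nm for 5.0 min after adding thiocholine substrate (0.05 mM). IC50 by nonlinear regression, mean of ≥3 independent determinations.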

[9] = Neurotoxicity against human U87 cells assessed as growth inhibition measured after 48 hrs by MTT assay; format: toxicity, cell-based, U-87MG ATCC; method in brief: as §2
[10] = Cytotoxicity against human MCF7 cells assessed as growth inhibition measured after 48 hrs by MTT assay; format: toxicity, cell-based; method in brief: as §2
Cholinesterase [11] = target: Cholinesterase (Homo sapiens, UniProt P06276); assay: Inhibition of human BChE pretreated for 20 mins followed by butyrylthiocholine iodide substrate addition measured for 5 mins by Ellman's method; method in brief: as §3
Chain of Cholinesterase (Homo sapiens, UniProt P06276) (P06276 whole entry): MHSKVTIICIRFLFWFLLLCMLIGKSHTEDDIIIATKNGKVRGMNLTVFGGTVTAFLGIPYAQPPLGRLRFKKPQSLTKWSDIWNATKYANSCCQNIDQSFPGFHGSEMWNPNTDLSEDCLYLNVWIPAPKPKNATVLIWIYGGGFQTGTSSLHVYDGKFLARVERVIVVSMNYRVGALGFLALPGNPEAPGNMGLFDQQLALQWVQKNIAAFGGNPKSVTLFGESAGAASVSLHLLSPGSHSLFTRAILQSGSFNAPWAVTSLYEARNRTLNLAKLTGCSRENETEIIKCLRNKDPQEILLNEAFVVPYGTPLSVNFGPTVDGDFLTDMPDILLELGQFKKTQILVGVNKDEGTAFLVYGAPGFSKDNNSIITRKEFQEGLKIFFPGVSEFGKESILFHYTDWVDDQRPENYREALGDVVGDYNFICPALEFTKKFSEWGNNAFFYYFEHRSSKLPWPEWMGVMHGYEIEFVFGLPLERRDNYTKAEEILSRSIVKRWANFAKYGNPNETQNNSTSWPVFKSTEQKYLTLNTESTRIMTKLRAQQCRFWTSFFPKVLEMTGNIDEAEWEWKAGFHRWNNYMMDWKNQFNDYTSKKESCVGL

[12] = Neurotoxicity against human SH-SY5Y cells assessed as growth inhibition measured after 48 hrs by MTT assay; format: toxicity, cell-based; conditions: for GI50 at 48 h: SH-SY5Y cells; for growth inhibition (GI): sh-sy5y, 48 h
Method in brief: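 SH-SY5Y grown in DMEM/10% FBS, then treated in reduced-serum (2% FBS) medium. Compounds from 20 mM DMSO stock, tested at 0.1-1000 µM for 48 h after 1-day attachment at ~5,000 cells/well. MTT 4 h, DMSO/ethanol solubilization, absorbance. Triplicate wells, % of untreated control. GI50 from dose-response.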

[13] = Neuroprotective activity against NMDA-induced toxicity in human SH-SY5Y cells assessed as cell viability at 0.5 uM incubated for 48 hrs by MTT assay relative to control; format: functional; conditions: read-out: Activity; method in brief: as §1
Cholinesterase [14] = target: T1, Cholinesterase; assay: Competitive inhibition of horse serum BChE in presence of varying levels of butyrylthiocholine iodide substrate by Lineweaver-burk plot method
Method in brief: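 Lineweaver-Burk fit (1/v vs 1/[S]) using fixed enzyme at 0.09 U×mL^-1, substrate varied 25−250 µM, run without inhibitor and with inhibitor at four concentrations spanning 0.5-5.0 nM.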

Acetylcholinesterase [15] = target: T2, Acetylcholinesterase; assay: Inhibition of human AChE at 10 uM pretreated for 20 mins followed by acetylthiocholine iodide substrate addition measured for 5 mins by Ellman's method relative to control; method in brief: as §3

Which inhibition [1] does the source give for `O=C1NCCCc2c1c1ccccc1n2Cc1ccccc1` here?
Its inhibition is 25%.

With `O=C1CCCc2c(c3ccccc3n2CCc2ccccc2)N1` as the compound, how does the inhibition [1] read?
Its inhibition is 25%.

What about the Stability (Cholinesterase [2]) of the same compound?
Its Stability is “Stable”.

With `O=C1NCCCc2c1c1ccccc1n2CCc1ccc(Cl)cc1` as the compound, how does the IC50 (Cholinesterase [3]) read?
The IC50 was 1.9 µM.

With `CC(C)CCn1c2c(c3ccccc31)C(=O)NCCC2` as the compound, how does the IC50 (Cholinesterase [3]) read?
The IC50 was 22.3 µM.

What about the IC50 (Acetylcholinesterase [4]) of the same compound?
Its IC50 is 100 µM.

With `O=C1NCCCc2c1c1ccccc1n2CCc1ccccc1` as the compound, how does the Activity (SH-SY5Y) read?
The Activity was “Active”.

And the viability at 5 µM [5]?
Its viability at 5 µM is 76.9%.

What about the Stability (Cholinesterase [6]) of the same compound?
Its Stability is “Stable”.

What about the GI50 at 48 h [7] of the same compound?
The GI50 at 48 h was 120 µM.

What about the IC50 (Acetylcholinesterase [8]) of the same compound?
Its IC50 is 12.6 µM.

And the IC50 (Cholinesterase [3])?
Its IC50 is 0.024 µM.

And the GI50 at 48 h [9]?
Its GI50 at 48 h is 288 µM.

What about the IC50 (Acetylcholinesterase [4]) of the same compound?
The IC50 was 20 µM.

And the GI50 at 48 h [10]?
Its GI50 at 48 h is 170 µM.

And the IC50 (Cholinesterase [11])?
The IC50 was 0.013 µM.

What about the GI50 at 48 h [12] of the same compound?
Its GI50 at 48 h is 138 µM.

What about the “growth inhibition (GI)” value [12] of the same compound?
The value was “Dose-dependent effect”.

With `CC(=O)OCCCCn1c2c(c3ccccc31)C(=O)NCCC2` as the compound, how does the IC50 (Cholinesterase [3]) read?
The IC50 was 10.7 µM.

With `Cc1ccc(CCn2c3c(c4ccccc42)C(=O)NCCC3)cc1` as the compound, how does the IC50 (Cholinesterase [3]) read?
The IC50 was 68.2 µM.

For `O=C1NCCCc2c1c1ccccc1n2CCc1ccc(F)cc1`, which viability at 5 µM [5] is on record?
The viability at 5 µM was 76.6%.

What about the GI50 at 48 h [7] of the same compound?
The GI50 at 48 h was 230 µM.

And the IC50 (Acetylcholinesterase [8])?
Its IC50 is 10 µM.

And the IC50 (Cholinesterase [3])?
Its IC50 is 0.23 µM.

And the GI50 at 48 h [9]?
Its GI50 at 48 h is over 500 µM.

And the GI50 at 48 h [10]?
The GI50 at 48 h was over 500 µM.

And the IC50 (Cholinesterase [11])?
The IC50 was 5 µM.

What about the GI50 at 48 h [12] of the same compound?
Its GI50 at 48 h is 251 µM.

What about the “growth inhibition (GI)” value [12] of the same compound?
Its value is “Dose-dependent effect”.

Which results are given for `CCOC(=O)NCCCn1c2c(c3ccccc31)C(=O)NCCC2`?
IC50 (Cholinesterase [3]): 15 µM; IC50 (Acetylcholinesterase [4]): 110 µM

What does the source list for `CCOC(=O)CCCn1c2c(c3ccccc31)C(=O)NCCC2`?
IC50 (Cholinesterase [3]): 25.7 µM; IC50 (Acetylcholinesterase [4]): 60 µM

Which results are given for `O=c1[nH]cc(F)c(=O)[nH]1` [FLUOROURACIL]?
GI50 at 48 h [7]: 7 µM; GI50 at 48 h [9]: 13 µM; GI50 at 48 h [10]: 4.5 µM

Which results are given for `CCCNC(=O)c1cn(CCc2ccccc2)c2ccccc12`?
IC50 (Cholinesterase [3]): 12.6 µM; IC50 (Acetylcholinesterase [4]): 10.3 µM

Which IC50 (Cholinesterase [3]) does the source give for `O=C1CCCc2c1c1ccccc1n2CCc1ccccc1` here?
Its IC50 is 10 µM.

And the IC50 (Acetylcholinesterase [4])?
Its IC50 is 10 µM.

With `O/N=C1\CCCc2c1c1ccccc1n2CCc1ccccc1` as the compound, how does the inhibition [1] read?
The inhibition was 5%.

What does the source list for `CC12CC3CC(C)(C1)CC(N)(C3)C2` [MEMANTINE]?
viability at 5 µM [5]: 68%; GI50 at 48 h [12]: 145 µM; growth inhibition (GI) [12]: Dose-dependent effect

With `O=C1NCCCc2c1c1ccccc1n2CCCc1ccccc1` as the compound, how does the inhibition [1] read?
The inhibition was 20%.

With `O=C1NCCCc2c1c1ccccc1n2CCc1cccc(Cl)c1` as the compound, how does the IC50 (Cholinesterase [3]) read?
The IC50 was 0.065 µM.

For `O=C1NCCCc2c1c1ccccc1n2CCc1cccc(F)c1`, which viability at 0.5 µM [13] is on record?
Its viability at 0.5 µM is 70%.

What about the GI50 at 48 h [7] of the same compound?
Its GI50 at 48 h is 159 µM.

And the IC50 (Cholinesterase [3])?
Its IC50 is 0.0015 µM.

What about the GI50 at 48 h [9] of the same compound?
Its GI50 at 48 h is 162 µM.

And the Ki (Cholinesterase [14])?
The Ki was 0.0007 µM.

What about the inhibition (Acetylcholinesterase [15]) of the same compound?
Its inhibition is 6%.

And the GI50 at 48 h [10]?
The GI50 at 48 h was 162 µM.

What about the IC50 (Cholinesterase [11]) of the same compound?
The IC50 was 0.0018 µM.

What about the GI50 at 48 h [12] of the same compound?
The GI50 at 48 h was 2.61 µM.

What about the “growth inhibition (GI)” value [12] of the same compound?
The value was “Dose-dependent effect”.

For `O=C1NCCCc2c1c1cc(F)ccc1n2CCc1ccccc1`, which IC50 (Cholinesterase [3]) is on record?
Its IC50 is 0.028 µM.

With `Cl.c1ccc(CCn2c3c(c4ccccc42)CNCCC3)cc1` as the compound, how does the viability at 0.5 µM [13] read?
Its viability at 0.5 µM is 76%.

What about the GI50 at 48 h [7] of the same compound?
The GI50 at 48 h was 25 µM.

And the IC50 (Cholinesterase [3])?
The IC50 was 1.14 µM.

What about the GI50 at 48 h [9] of the same compound?
Its GI50 at 48 h is 41 µM.

And the GI50 at 48 h [10]?
Its GI50 at 48 h is 28 µM.

What about the GI50 at 48 h [12] of the same compound?
The GI50 at 48 h was 5.6 µM.

And the “growth inhibition (GI)” value [12]?
Its value is “Dose-dependent effect”.

For `CN1CCCc2c(c3ccccc3n2CCc2ccccc2)C1=O`, which inhibition [1] is on record?
Its inhibition is 10%.

What about the IC50 (Acetylcholinesterase [4]) of the same compound?
The IC50 was 44.8 µM.
